A short description of series [1]: Inhibition of HCV BK NS5B polymerase deltaC21 mutant. It is filed as single protein, NS5B polymerase (HCV isolate BK). The method, boiled down:
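Purified NS5B enzyme (BK strain, C-terminal 21-residue truncation) assayed for polymerase activity on heterogeneous template RNA, following a modified version of a previously published procedure.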

The test system of series [2] is Hepatitis C virus. Briefly: Antiviral activity against HCV assessed as inhibition of viral subgenomic RNA replication in human HuH7 cells by replicon assay in presence of 10% fetal calf serum. As to conditions: Huh-7. It is filed as functional, organism-based, Hepacivirus hominis.
For series [3], the system named is Hepatitis C virus. Nature of the series: Antiviral activity against HCV assessed as inhibition of viral subgenomic RNA replication in human HuH7 cells by replicon assay in presence of 50% normal human serum. The class given is functional, organism-based, Hepacivirus hominis, Huh-7.
In series [4] the test system is Plasma. Briefly: Protein binding in human plasma. The class given is ADME, cell-free.
Series [5] concerns Hepatitis C virus. Briefly: Ratio of EC50 for HCV RNA replication in human HuH7 cells in presence of 50% normal human serum to EC50 for HCV RNA replication in human HuH7 cells in presence of 10% fetal calf serum. The class given is functional, Hepacivirus hominis, Huh-7.

SMILES strings stand for the structures. Where only a bound is given, the exact number is not on record here.

`CN(C)C(=O)CN1CC[C@H]2Cn3c(c(C4CCCCC4)c4ccc(C(=O)O)cc43)-c3ccccc3[C@@H]21` yielded a 50% inhibitory concentration (IC50) in series [1] of 17 nM. Besides, the EC50 in series [2] was found to be 78 nM; in series [3] (Hepatitis C virus, Huh-7) it was 96 nM.

Turning to `COc1ccc2c(c1)[C@H]1[C@@H](CCN1CCN(C)C)Cn1c-2c(C2CCCCC2)c2ccc(C(=O)O)cc21` (stereo in doubt; 11), the IC50 in series [1] was determined as 4 nM. Besides, in series [3] (huh-7), the concentration for a half-maximal effect (EC50) stood at 49 nM.

The compound `O=C(O)c1ccc2c(C3CCCCC3)c3n(c2c1)C[C@@H]1CCN(CCN2CCCCC2)[C@H]1c1ccccc1-3` gave an IC50 in series [1] of 11 nM. Further, the EC50 in series [2] was determined as 40 nM; in series [3] (Hepatitis C virus, Huh-7), 220 nM. This compound registered an Activity in series [4] of 92%.

For the compound `COc1ccc2c(c1)[C@H]1[C@@H](CCN1C(=O)CN(C)C)Cn1c-2c(C2CCCCC2)c2ccc(C(=O)O)cc21`, in series [1], the half-maximal inhibitory concentration (IC50) stood at 23 nM. The EC50 in series [2] amounted to 32 nM; in series [3] (Hepatitis C virus, Huh-7), 110 nM.

As for `CN(C)CCNC(=O)N1CC[C@H]2Cn3c(c(C4CCCCC4)c4ccc(C(=O)O)cc43)-c3ccccc3[C@@H]21`, the midpoint of inhibition in series [1], the IC50, lay at 24 nM. In addition, the EC50 in series [2] amounted to 630 nM; in series [3] (Hepatitis C virus, Huh-7), 480 nM.

In the case of `COc1ccc2c(c1)[C@@H]1[C@H](CCN1CCN(C)C)Cn1c-2c(C2CCCCC2)c2ccc(C(=O)O)cc21`, half-maximal inhibition in series [1] (IC50) required 312 nM. Also, the EC50 in series [2] was > 1000 nM; in series [3] (Hepatitis C virus, Huh-7), > 1000 nM.

`CN(C)CC(=O)N1CC[C@H]2Cn3c(c(C4CCCCC4)c4ccc(C(=O)O)cc43)-c3ccccc3[C@@H]21` had a half-inhibitory concentration (IC50) in series [1] of 31 nM. Moreover, the EC50 in series [2] came out at 170 nM; in series [3] (Hepatitis C virus, Huh-7) it was 210 nM.

In series [1], `COc1ccc2c(c1)[C@H]1[C@@H](CCN1CCN(C)C)Cn1c-2c(C2CCCCC2)c2ccc(C(=O)O)cc21` (stereo in doubt; 8b) gave an IC50 of 8 nM. Moreover, the EC50 in series [2] turned out to be 25 nM; in series [3] (Hepatitis C virus, Huh-7), 63 nM. Further, the “Ratio EC50” value in series [5] turned out to be 2.5.

In the case of `COc1ccc2c(c1)[C@H]1[C@@H](CCN1C(=O)OCCN(C)C)Cn1c-2c(C2CCCCC2)c2ccc(C(=O)O)cc21`, in series [1], half-maximal inhibition (IC50) required 21 nM. Also, the EC50 in series [2] was determined as 180 nM; in series [3] (Hepatitis C virus, Huh-7), 225 nM.

With `CN(C)C(=O)Cn1c(-c2ccccc2)c(C2CCCCC2)c2ccc(C(=O)O)cc21`, 430 nM corresponded to half-maximal inhibition in series [1] (IC50). For the same compound, the EC50 was found to be 1540 nM in series [2] and 9850 nM in series [3] (Hepatitis C virus, Huh-7).

As to `CN(C)CCN1CC[C@H]2Cn3c(c(C4CCCCC4)c4ccc(C(=O)O)cc43)-c3ccccc3[C@@H]21`, the IC50 in series [1] was found to be 20 nM. The EC50 turned out to be 32 nM in series [2] and 98 nM in series [3] (Hepatitis C virus, Huh-7). The same compound showed an Activity in series [4] of 91.5%.

For the compound `CN1CC[C@H]2Cn3c(c(C4CCCCC4)c4ccc(C(=O)O)cc43)-c3ccccc3[C@@H]21`, in series [1], the half-maximal inhibitory concentration (IC50) was found to be 40 nM. In addition, the EC50 in series [2] stood at 830 nM; in series [3] (Hepatitis C virus, Huh-7) it was 700 nM. Besides, the “Ratio EC50” value in series [5] is 1.

In turn, `CN(C)CCCN1CC[C@H]2Cn3c(c(C4CCCCC4)c4ccc(C(=O)O)cc43)-c3ccccc3[C@@H]21` showed an IC50 in series [1] of 24 nM. Moreover, the half-maximal effective concentration (EC50) was 58 nM in series [2] and 80 nM in series [3] (Hepatitis C virus, Huh-7).

As to `CN(C)CCN1CCn2c(c(C3CCCCC3)c3ccc(C(=O)O)cc32)-c2ccccc21`, the concentration for half-maximal inhibition (IC50) in series [1] amounted to 28 nM. The EC50 in series [2] stood at 130 nM; in series [3] (Hepatitis C virus, Huh-7), 360 nM.

`CN(C)CCN1CC[C@H]2Cn3c(c(C4CCCCC4)c4ccc(C(=O)O)cc43)-c3ccccc3[C@H]21`: in series [1], the IC50 came to 30 nM. The EC50 in series [2] is 260 nM; in series [3] (Hepatitis C virus, Huh-7), 620 nM.

`CN1CC[C@@H]2c3ccccc3-c3c(C4CCCCC4)c4ccc(C(=O)O)cc4n3C[C@@H]21` gave a half-inhibitory concentration (IC50) in series [1] of 20 nM. Further, the EC50 amounted to 1200 nM in series [2] and 3800 nM in series [3] (Hepatitis C virus, Huh-7). Besides, the “Ratio EC50” value in series [5] was determined as 3.

In the case of `CN1CC[C@H]2Cn3c(c(C4CCCCC4)c4ccc(C(=O)O)cc43)-c3ccccc3[C@H]21`, it took 140 nM to reach half-maximal inhibition in series [1] (IC50). Moreover, the 50% effective concentration (EC50) in series [2] stood at 770 nM; in series [3] (Hepatitis C virus, Huh-7) it was 2540 nM. The “Ratio EC50” value in series [5] is on record as 3.

Turning to `CN(C)[C@H]1C[C@H]2Cn3c(c(C4CCCCC4)c4ccc(C(=O)O)cc43)-c3ccccc3[C@H]2C1`, in series [1], the IC50 is 30 nM. For the same compound, the EC50 was determined as 130 nM in series [2] and 890 nM in series [3] (Hepatitis C virus, Huh-7). For the same compound, in series [5], the “Ratio EC50” value turned out to be 7.

Regarding `O=C(O)c1ccc2c(C3CCCCC3)c3n(c2c1)C[C@@H]1CCN(CCCN2CCCCC2)[C@@H]1c1ccccc1-3`, in series [1], the midpoint of inhibition, the IC50, lay at 11 nM. Moreover, the 50% effective concentration (EC50) in series [2] came out at 53 nM; in series [3] (Hepatitis C virus, Huh-7) it was 110 nM.

Consider `CN(C)CCN1CCn2c(c(C3CCCCC3)c3ccc(C(=O)O)cc32)-c2ccccc2C1`, for which, in series [1], the IC50 was found to be 27 nM. Besides, the EC50 turned out to be 140 nM in series [2] and 850 nM in series [3] (Hepatitis C virus, Huh-7).

For `COc1ccc2c(c1)[C@@H]1[C@@H](CCN1CCN(C)C)Cn1c-2c(C2CCCCC2)c2ccc(C(=O)O)cc21`, inhibition in series [1] was half-maximal at 21 nM (IC50). The EC50 in series [2] is 150 nM; in series [3] (Hepatitis C virus, Huh-7) it was 270 nM.

The record behind these values is ChEMBL document CHEMBL1143286, “Discovery of pentacyclic compounds as potent inhibitors of hepatitis C virus NS5B RNA polymerase” (Bioorg Med Chem Lett, 2009).
